Laboratory results: ChEMBL document CHEMBL3102766, “Thiodiketopiperazines from the marine-derived fungus Phoma sp. OUCMDZ-1847” (J Nat Prod, 2014)
The source made the active and inactive calls. No cut-off for these calls is given here.

Columns and labels:
Assay type in all cases: functional, cell-based
[1] = test system: MGC-803; assay: Cytotoxicity against human MGC803 cells after 24 hrs by SRB assay; details: for IC50: MGC-803, 24 h
Procedure, shortened: (§1)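 Cytotoxicity against the tumor cell lines was read out by the SRB method, with adriamycin run as the positive control.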

[2] = test system: A549; assay: Cytotoxicity against human A549 cells after 24 hrs by SRB assay; details: for IC50: A549, 24 h; procedure, shortened: as §1
[3] = test system: K562; assay: Cytotoxicity against human K562 cells after 72 hrs by MTT assay; details: for IC50: K562, 72 h
[4] = test system: HCT-116; assay: Cytotoxicity against human HCT116 cells after 72 hrs by MTT assay; details: for IC50: HCT-116, 72 h
[5] = test system: HL-60; assay: Cytotoxicity against human HL60 cells after 72 hrs by MTT assay; details: for IC50: HL-60, 72 h

Row | SMILES | IC50 [1] [µM] | IC50 [2] [µM] | Activity [1] | Activity [3] | Activity [2] | Activity [4] | Activity [5] | IC50 [3] [µM] | IC50 [4] [µM] | IC50 [5] [µM]
1 | COc1cccc2c1C(=O)c1c(O)c3c(c(O)c1C2=O)C[C@@](O)(C(=O)CO)C[C@@H]3O[C@H]1C[C@H](N)[C@H](O)[C@H](C)O1 [DOXORUBICIN] | 0.17 | 0.16 | – | – | – | – | – | – | – | –
2 | O=C1C[C@@H]2S[C@@]34C[C@@H]1[C@@H]([C@H]2O)N3C(=O)[C@@]12C[C@H]3C(=O)C[C@H](S1)[C@H](O)[C@H]3N2C4=O | – | – | inactive | inactive | inactive | inactive | inactive | – | – | –
3 | O=C1C[C@H](O)[C@H](O)[C@@H]2[C@H]1C[C@@]13SS[C@]4(C[C@H]5C(=O)C[C@H](O)[C@H](O)[C@H]5N4C1=O)C(=O)N23 | – | – | inactive | inactive | inactive | inactive | inactive | – | – | –
4 | O=C1C=C[C@H](O)[C@@H]2[C@@H]1C[C@@]13SS[C@]4(C[C@@H]5C(=O)C=C[C@H](O)[C@H]5N4C1=O)C(=O)N23 [EPICORAZINE A] | 2.7 | 2.3 | – | – | – | – | – | 1.5 | 0.33 | 0.05
5 | O=C1C[C@@H]2SS[C@@]34C[C@@H]1[C@@H]([C@H]2O)N3C(=O)[C@@]12C[C@H]3C(=O)[C@H](S1)[C@H](O)[C@H](O)[C@H]3N2C4=O | – | – | inactive | inactive | inactive | inactive | inactive | – | – | –
6 | O=C1C[C@@H]2SS[C@@]34C[C@@H]1[C@@H]([C@H]2O)N3C(=O)[C@@]12C[C@H]3C(=O)C[C@H](SS1)[C@H](O)[C@H]3N2C4=O | – | – | inactive | inactive | inactive | inactive | inactive | – | – | –
7 | CS[C@@]12C[C@@H]3C(=O)C=C[C@H](O)[C@H]3N1C(=O)[C@]1(SC)C[C@@H]3C(=O)C=C[C@H](O)[C@H]3N1C2=O | 4.2 | > 10 | – | – | – | – | – | > 10 | 4 | 3.5
8 | O=C1N2[C@H]3[C@H](C[C@]24SS[C@]12C[C@H]1[C@@H]([C@@H](O)CC[C@@H]1O)N2C4=O)[C@@H](O)CC[C@@H]3O | – | – | inactive | inactive | inactive | inactive | inactive | – | – | –
9 | CS[C@@]12CC3=CC=C[C@H](O)[C@H]3N1C(=O)/C(=C/c1ccccc1)NC2=O | – | – | inactive | inactive | inactive | inactive | inactive | – | – | –
10 | CS[C@@]1(Cc2ccccc2)NC(=O)[C@]2(SC)CC3=CC=C[C@H](O)[C@H]3N2C1=O | 8.5 | > 10 | – | – | – | – | – | > 10 | > 10 | > 10
11 | O=C1C=C[C@H](O)[C@@H]2[C@@H]1C[C@@]13SS[C@]4(C[C@H]5C(=O)C=C[C@H](O)[C@H]5N4C1=O)C(=O)N23 | 5.2 | > 10 | – | – | – | – | – | 4.6 | > 10 | 1.6
12 | O=C1C[C@H]2S[C@@]34C[C@@H]1[C@@H]([C@H]2O)N3C(=O)[C@@]12C[C@H]3C(=O)[C@@H](S1)[C@H](O)[C@H](O)[C@H]3N2C4=O | – | – | inactive | inactive | inactive | inactive | inactive | – | – | –
13 | O=C1C=C[C@H](O)[C@@H]2[C@@H]1C[C@@]13SS[C@]4(C[C@H]5C(=O)C[C@H](O)[C@H](O)[C@H]5N4C1=O)C(=O)N23 | 3.4 | > 10 | – | – | – | – | – | > 10 | 7.1 | 3.5
14 | O=C1C[C@H]2SS[C@@]34C[C@@H]1[C@@H]([C@H]2O)N3C(=O)[C@@]12C[C@H]3C(=O)C[C@@H](S1)[C@H](O)[C@H]3N2C4=O | – | – | inactive | inactive | inactive | inactive | inactive | – | – | –
